According to ChEMBL document CHEMBL4270615, “Design, synthesis and biological evaluation of novel thiazolidinedione derivatives as irreversible allosteric IKK-β modulators” (Eur J Med Chem, 2018):
Activity calls are given as the source filed them. No cut-off for these calls is given here.

Legend:
[1] = molecular target: T1, Inhibitor of nuclear factor kappa-B kinase subunit beta (Homo sapiens) (UniProt O14920); test: Inhibition of IKKbeta (unknown origin) at 10 uM using IkappaBalpha-derived 5FAMGRHDSGLDSMK-NH2 as substrate preincubated for 10 mins followed by substrate addition measured after 2 hrs by IMAP based TR-FRET assay relative to control
T1 sequence (whole entry): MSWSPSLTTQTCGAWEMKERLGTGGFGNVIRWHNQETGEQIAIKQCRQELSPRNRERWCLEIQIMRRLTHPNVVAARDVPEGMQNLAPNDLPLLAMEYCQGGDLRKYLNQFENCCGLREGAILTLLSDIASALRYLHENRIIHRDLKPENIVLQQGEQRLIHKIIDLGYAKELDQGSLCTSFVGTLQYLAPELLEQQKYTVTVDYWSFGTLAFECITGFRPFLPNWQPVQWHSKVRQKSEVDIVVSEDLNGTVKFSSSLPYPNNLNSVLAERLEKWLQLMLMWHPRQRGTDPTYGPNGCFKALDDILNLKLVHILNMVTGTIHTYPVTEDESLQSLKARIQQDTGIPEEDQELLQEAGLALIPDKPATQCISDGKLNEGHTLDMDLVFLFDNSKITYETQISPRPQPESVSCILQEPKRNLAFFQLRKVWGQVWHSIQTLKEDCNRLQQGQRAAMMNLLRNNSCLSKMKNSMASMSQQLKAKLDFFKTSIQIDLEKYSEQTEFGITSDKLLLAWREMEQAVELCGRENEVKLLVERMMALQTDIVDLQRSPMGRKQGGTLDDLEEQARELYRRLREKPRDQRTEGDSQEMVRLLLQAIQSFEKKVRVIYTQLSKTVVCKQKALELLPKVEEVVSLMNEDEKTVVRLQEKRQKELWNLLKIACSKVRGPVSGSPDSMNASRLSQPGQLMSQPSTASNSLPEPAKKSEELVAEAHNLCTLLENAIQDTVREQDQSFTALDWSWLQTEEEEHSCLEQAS
In short: (§1)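 Recombinant IKK2 at 0.5 µg/mL in 10 mM Tris-HCl pH 7.2, 10 mM MgCl2, 0.05% NaN3, 1 mM DTT, 0.01% Tween-20. Compound preincubated with enzyme for 10 min, then 1 μM 5-FAM IκBα peptide and 3 μM ATP added; reaction at room temperature for 2 h. IMAP binding reagent (1:600) plus terbium donor (1:400) added 15 h before the TR-FRET read. Percent inhibition measured at 10 µM.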

[2] = molecular target: hERG (KCNH2) (Homo sapiens, UniProt Q12809); test: Inhibition of human ERG expressed in CHOK1 cells assessed as reduction in tail current at 100 uM and -80 holding potential after 100 to 200 secs by whole cell automated patch-clamp electrophysiology assay relative to control; format: ADME, cell-based; conditions: CHO-K1 cells expressing human ERG
In short: (§2)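 CHO-K1 Tet-On hERG cells, with expression induced by doxycycline 5 μg/ml, recorded 20–32 h after induction. Whole-cell automated patch clamp used intracellular solution of 50 KCl, 60 KF, 10 NaCl, 2 MgCl2, 20 EGTA, 10 HEPES pH 7.2 (mM) and extracellular solution of 140 NaCl, 4 KCl, 2 CaCl2, 1 MgCl2, 5 glucose, 10 HEPES pH 7.4. Compound perfused for 100–200 s until tail-current block reached equilibrium. Percent inhibition taken at 100 μM.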

[3] = molecular target: T2, Inhibitor of nuclear factor kappa-B kinase subunit beta (Homo sapiens, UniProt O14920); test: Inhibition of IKKbeta (unknown origin) using IkappaBalpha-derived 5FAMGRHDSGLDSMK-NH2 as substrate preincubated for 10 mins followed by substrate addition measured after 2 hrs by IMAP based TR-FRET assay; in short: as §1
T2 sequence (O14920 whole entry): T1 sequence (whole entry)

[4] = tested on: hERG (KCNH2) versus IKKbeta; test: Safety index, ratio of compound IC50 for human ERG expressed in CHOK1 cells to IC50 for IKKbeta (unknown origin); format: toxicity, cell-based; conditions: CHO-K1 cells expressing human ERG, read-out: Ratio IC50
In short: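 Safety index calculated as hERG IC50 divided by IKK-β IC50.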

[5] = molecular target: Voltage-gated inwardly rectifying potassium channel KCNH2 (Homo sapiens, UniProt Q12809); test: Inhibition of human ERG expressed in CHOK1 cells assessed as reduction in tail current at -80 holding potential after 100 to 200 secs by whole cell automated patch-clamp electrophysiology assay; format: ADME, cell-based; in short: as §2
[6] = molecular target: T2, Inhibitor of nuclear factor kappa-B kinase subunit beta; test: Irreversible inhibition of IKKbeta (unknown origin) using IkappaBalpha-derived 5FAMGRHDSGLDSMK-NH2 as substrate measured after 40 mins
In short: (§3)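 Same IKK2 IMAP TR-FRET system (0.5 µg/mL enzyme, 1 μM peptide, 3 μM ATP, room temperature). Ten concentrations, 0.001–30 μM, with reactions run for 0, 20, 40 or 60 min instead of 2 h. Dose–response curves fitted at each time point. Kobs obtained from ln(% activity remaining) against time, then regressed nonlinearly against concentration.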

[7] = molecular target: T2, Inhibitor of nuclear factor kappa-B kinase subunit beta; test: Irreversible inhibition of IKKbeta (unknown origin) using IkappaBalpha-derived 5FAMGRHDSGLDSMK-NH2 as substrate measured immediately; in short: as §3
[8] = Cytotoxicity against LPS-treated mouse RAW264.7 cells assessed as decrease in cell viability after 24 hrs by MTT assay; format: cell-based; conditions: LPS-treated RAW264.7 cells
In short: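 RAW 264.7 cells seeded at 1×10^5 cells/mL, grown overnight, then exposed to samples for 24 h, with or without 1 μg/ml LPS. MTT added from a 5 mg/mL PBS stock for 4 h at 37 °C. Formazan dissolved in DMSO and absorbance read at 540 nm. IC80 is the concentration lowering viability to 80% in the presence of LPS.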

[9] = tested on: RAW264.7; test: Antiinflammatory activity against mouse RAW264.7 cells assessed as inhibition of LPS-induced TNFalpha production incubated for 1 hr followed by LPS addition measured after 24 hrs by ELISA; format: functional, cell-based
In short: (§4)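 RAW 264.7 macrophages (DMEM, 10% FBS, penicillin/streptomycin, 37 °C, 5% CO2) plated at 2×10^5 cells/mL and left overnight. Compounds at 1.5, 3 and 6 μM, or NS-398 as positive control, given for 1 h, then LPS (10 ng/mL) for 24 h. PGE2 and TNF-α in diluted culture medium quantified by ELISA. IC50 is the concentration halving the produced mediator.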

[10] = molecular target: T1, Inhibitor of nuclear factor kappa-B kinase subunit beta (Homo sapiens); test: Irreversible inhibition of IKKbeta (unknown origin) at 0.001 to 30 uM using IkappaBalpha-derived 5FAMGRHDSGLDSMK-NH2 as substrate measured up to 60 mins; in short: as §3
[11] = tested on: RAW264.7; test: Antiinflammatory activity against mouse RAW264.7 cells assessed as inhibition of LPS-induced PGE2 production incubated for 1 hr followed by LPS addition measured after 24 hrs by ELISA; format: functional, cell-based; in short: as §4
[12] = molecular target: T2, Inhibitor of nuclear factor kappa-B kinase subunit beta; test: Irreversible inhibition of IKKbeta (unknown origin) using IkappaBalpha-derived 5FAMGRHDSGLDSMK-NH2 as substrate measured after 60 mins; in short: as §3
[13] = molecular target: T2, Inhibitor of nuclear factor kappa-B kinase subunit beta; test: Irreversible inhibition of IKKbeta (unknown origin) using IkappaBalpha-derived 5FAMGRHDSGLDSMK-NH2 as substrate measured after 20 mins; in short: as §3
[14] = molecular target: T2, Inhibitor of nuclear factor kappa-B kinase subunit beta; test: Inhibition of human IKKbeta using IKKtide as substrate after 20 mins by [gamma-33P]-ATP based radiometric assay

Chain of hERG (KCNH2) (Q12809 whole entry, the tested form may be a part): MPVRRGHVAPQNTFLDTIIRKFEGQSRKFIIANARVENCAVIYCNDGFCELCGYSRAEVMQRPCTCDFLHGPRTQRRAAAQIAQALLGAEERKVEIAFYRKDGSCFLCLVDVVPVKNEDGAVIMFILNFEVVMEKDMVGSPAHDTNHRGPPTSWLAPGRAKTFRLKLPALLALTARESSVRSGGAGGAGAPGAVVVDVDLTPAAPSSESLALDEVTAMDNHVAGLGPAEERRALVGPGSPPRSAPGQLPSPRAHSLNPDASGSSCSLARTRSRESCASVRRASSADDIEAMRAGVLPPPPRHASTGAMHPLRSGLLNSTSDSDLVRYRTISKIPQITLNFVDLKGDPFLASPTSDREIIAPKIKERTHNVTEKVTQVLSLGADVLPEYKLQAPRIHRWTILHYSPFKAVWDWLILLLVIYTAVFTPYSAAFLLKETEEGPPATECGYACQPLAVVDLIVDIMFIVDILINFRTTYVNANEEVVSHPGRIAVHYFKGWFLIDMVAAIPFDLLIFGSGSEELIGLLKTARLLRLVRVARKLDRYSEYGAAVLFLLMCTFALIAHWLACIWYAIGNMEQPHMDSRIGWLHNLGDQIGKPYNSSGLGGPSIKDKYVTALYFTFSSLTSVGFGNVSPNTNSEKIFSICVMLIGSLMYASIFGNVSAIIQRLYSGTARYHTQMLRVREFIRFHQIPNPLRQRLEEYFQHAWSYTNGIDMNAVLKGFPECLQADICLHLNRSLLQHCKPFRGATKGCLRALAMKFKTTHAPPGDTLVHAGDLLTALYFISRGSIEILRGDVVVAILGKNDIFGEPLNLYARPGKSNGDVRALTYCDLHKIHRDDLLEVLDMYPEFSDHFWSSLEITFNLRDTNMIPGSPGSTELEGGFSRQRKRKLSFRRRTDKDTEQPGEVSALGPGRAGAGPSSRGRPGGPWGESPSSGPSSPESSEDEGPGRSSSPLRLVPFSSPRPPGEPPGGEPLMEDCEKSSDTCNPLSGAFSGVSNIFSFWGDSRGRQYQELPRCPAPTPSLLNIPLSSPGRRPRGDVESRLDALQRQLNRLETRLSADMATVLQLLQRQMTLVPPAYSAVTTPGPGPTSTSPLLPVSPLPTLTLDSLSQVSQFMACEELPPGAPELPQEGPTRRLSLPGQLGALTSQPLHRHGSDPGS
Chain of Voltage-gated inwardly rectifying potassium channel KCNH2 (Q12809 whole entry): as the sequence (Q12809 whole entry, the tested form may be a part) above

`O=C(C1CC1)N1CCN(CCCCOc2ccc(N3C(=O)S/C(=C\c4ccc(Oc5ccc(F)cc5)cc4)C3=O)cc2)CC1` showed an inhibition [1] of 21.2%.
In the case of `COCCCN1CCN(CCCCOc2ccc(N3C(=O)S/C(=C\c4ccc(Oc5ccc(F)cc5)cc4)C3=O)cc2)CC1`, the inhibition [1] is reported as 0.7%.
`COCCN1CCN(CCCCOc2ccc(N3C(=O)S/C(=C\c4ccc(Oc5ccc(F)cc5)cc4)C3=O)cc2)CC1` gave an inhibition [1] of 1.6%.
Work on `O=C1S/C(=C\c2ccc(Oc3ccc(F)cc3)cc2)C(=O)N1c1ccc(OCCCCN2CCN(CC3CC3)CC2)cc1` yielded an inhibition [1] of 85.7%, an inhibition at 100 µM [2] of 99.5% and an IC50 [3] of 1.7 µM. It also gave a selectivity ratio [4] of 2 and an IC50 [5] of 3.4 µM.
`O=C1S/C(=C\c2ccc(Oc3ccc(F)cc3)cc2)C(=O)N1c1ccc(OCCCCCN2CCN(CC3CC3)CC2)cc1` showed an IC50 [6] of 0.299 µM, an IC50 [7] of 1.1 µM and an IC80 at 24 h [8] greater than 6 µM. The inhibition [1] was 92.8%, the IC50 [9] was 1.67 µM and the inhibition [10] was “Active”. For the same molecule, the IC50 [3] was 0.4 µM, the Activity [11] was “Dose-dependent effect” and the IC50 [11] was greater than 6 µM. For the same molecule, the IC50 [12] was 0.24 µM and the IC50 [13] was 0.34 µM.
`COCCN1CCN(CCCCOc2ccc(N3C(=O)S/C(=C\c4ccc(Oc5ccc(Cl)cc5)cc4)C3=O)cc2)CC1` showed an inhibition [1] of 1.7%.
With `COCCCN1CCN(CCCCOc2ccc(N3C(=O)S/C(=C\c4ccc(Oc5ccc(Br)cc5)cc4)C3=O)cc2)CC1` the inhibition [1] was 0%.
In the case of `O=C1S/C(=C\c2ccc(Oc3ccc(Cl)cc3)cc2)C(=O)N1c1ccc(OCCCCN2CCN(CC3CC3)CC2)cc1`, the inhibition [1] is reported as 37.5%.
`COCCCN1CCN(CCCCOc2ccc(N3C(=O)S/C(=C\c4ccc(Oc5ccc([N+](=O)[O-])cc5)cc4)C3=O)cc2)CC1` showed an inhibition [1] of 9.4%.
`COCCN1CCN(CCCCOc2ccc(N3C(=O)S/C(=C\c4ccc(Oc5ccc(Br)cc5)cc4)C3=O)cc2)CC1` gave an inhibition [1] of 0%.
With `Nc1nc(N)nc(-c2ccc(Oc3ccccc3N)cc2)n1` the IC50 [14] was 7.8 µM.
Molecule `O=C1S/C(=C\c2ccc(N3CCOCC3)c(Cl)c2)C(=O)N1c1ccc(OCCCCCN2CCN(CC3CC3)CC2)cc1` has an IC80 at 24 h [8] of less than 1.5 µM, an inhibition [1] of 92.1% and an IC50 [3] of 0.9 µM. The Activity [11] was “Dose-dependent effect” and the IC50 [11] was greater than 6 µM.
For `O=C1S/C(=C\c2ccc(N3CCOCC3)c(Cl)c2)C(=O)N1c1ccc(OCCCN2CCN(CC3CC3)CC2)cc1`, the IC50 [6] was 0.251 µM, the IC50 [7] was 0.372 µM and the IC80 at 24 h [8] was 2.67 µM. For the same molecule, the inhibition [1] was 90.7%, the IC50 [9] was greater than 6 µM and the inhibition [10] was “Active”. For the same molecule, the IC50 [3] was 0.7 µM, the IC50 [12] was 0.252 µM and the IC50 [13] was 0.288 µM.
